Data from PubChem BioAssay.
Records with an inconclusive call do not appear.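 The calls were made as follows, unless noted: active = viability increase at or above a cutoff of the median across tested compounds plus 3 SD (cut at about 8.5% in these data, passing the limit was not always enough); inconclusive = some gains above the cutoff, reason not given; inactive = the rest.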

Legend:
[1] = OD615 S. cerevisiae growth inhibition, permissive medium, pilot counter-assay, permissive growth control for S. cerevisiae lifespan shortening project (AID 705;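 active = growth inhibition above 25% in both replicates, a cutoff set 3 SD above the mean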); conditions: OD615, 24 h, at 10 µM, active compounds read high
Summary of the method: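 System: Engineered DeaD yeast | Buffer or medium: SC raffinose/galactose permissive medium | Doses: 10 µM single dose, 0.25% DMSO | Times: 24 h exposure, 30 °C | Measured by: OD615 turbidity read | Read-out: Yeast growth inhibition indicated by reduced 24 h OD615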

[2] = Restrictive medium S. cerevisiae growth inhibition, OD615, pilot screen of yeast lifespan reduction project, restrictive growth control (AID 706;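 active = growth inhibition above a set limit, 3 SD over mean compound inhibition, in both replicates, cut at about 43% in these data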;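 also: modified DeaD lifespan yeast strain shifted to restrictive glucose medium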); conditions: OD615, 48 h, at 10 µM, active compounds read high
Summary of the method: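 Assay system: engineered S. cerevisiae DeaD strain; Buffer or medium: CSMM-D glucose medium; Dosing: 10 µM compound, 0.25% DMSO; Times: cell pre-growth 4 h, compound exposure 48 h, 30 °C; Detection: absorbance (optical density) measured at 615 nm.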

[3] = viability gain of MRP-1-high H69AR cells under doxorubicin, pilot screen, MRP-1 activator project, CellTiter-Glo, duplicate (AID 807); conditions: H69AR viability with doxorubicin, CellTiter-Glo luminescence; at 10 µM; active compounds read high;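 also: compound pretreatment 18-22 h then 72 h combined with doxorubicin; 0% = doxorubicin alone and 100% = vehicle without doxorubicin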
[4] = growth suppression of beta-catenin knockout HCT116, pilot screen, human colon tumor cells (AID 823;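 active = cell viability at or below a set limit in both duplicate runs, the limit being the all-compound median minus 4 SD, cut at about 23% in these data, passing the limit was not always enough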;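 also: 0% = wells killed by 20 µM Hyamine and 100% = untreated DMSO cell wells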); conditions: CellTiter-Glo, 60 h, at 10 µM, active compounds read low
[5] = growth suppression of PTEN-deleted HCT116, pilot screen, cell-based, HCT116 clonal line, CellTiter-Glo (AID 824;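 active = viability at or below 27.92% in each of two runs, the all-compound median minus 4 SD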;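 also: 0% = 20 µM Hyamine control and 100% = vehicle cell control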); conditions: 60 h, at 10 µM, active compounds read low
[6] = inhibitors of the yeast RAM network, pilot screen, dse1pr::URA3 reporter, 5-FOA selection (AID 869;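 active = inhibition over a set limit, the all-compound mean plus 3 SD, in both replicate runs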;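 also: 0% = DMSO wells with no growth and 100% = 10 µM 1-NA-PP1 with full growth; RAM network block rescues cells from 5-FOA so hits raise OD615 growth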); conditions: S. cerevisiae dse1pr::URA3 5-FOA growth, OD615, 2 d; at 10 µM; active compounds read high; strain carries analog-sensitive mutant Cbk1 kinase
[7] = RAM signaling pathway blockade in yeast – S. cerevisiae, Pdr1DBD-CYC8 efflux-inhibited sensitized strain, primary screen (AID 1298;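 active = RAM network inhibition above 8.4% in each of two replicates, 3 SD over the compound average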;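 also: 0% = DMSO untreated cells without growth and 100% = 10 µM 1-NA-PP1 full growth; higher means more yeast growth rescued from 5-FOA killing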); conditions: S. cerevisiae cbk1-as DSE1-URA3 strain, 5-FOA growth OD615, 2 d; at 50 µM; active compounds read high

CCOC(=O)c1ccc(NC(=O)CSc2nnc(Cn3c(=O)sc4ccccc43)n2C)cc1
inactive: growth inhibition [1] -8.11% | growth inhibition [2] 12% | viability increase [3] -2.6% | viability [4] 94.1% | viability [5] 88.5% | inhibition [6] 0.665% | RAM network inhibition [7] 3.59%

COc1ccc(-c2noc(CN3CCN(c4ccccc4)CC3)n2)cc1
inactive: growth inhibition [1] -12.7% | growth inhibition [2] -10.2% | viability increase [3] -1.14% | viability [4] 93.6% | viability [5] 88.4% | inhibition [6] 1% | RAM network inhibition [7] 5.43%

CCc1nnc(NC(=O)C2CCCCC2)s1
inactive: growth inhibition [1] 5.8% | growth inhibition [2] 14.7% | viability increase [3] 1.12% | viability [4] 109% | viability [5] 106% | inhibition [6] 0.455% | RAM network inhibition [7] 1.04%

O=C(O)CSc1cccc2cccc(C(=O)O)c12
inactive: growth inhibition [1] -0.49% | growth inhibition [2] 4.41% | viability increase [3] -2.27% | viability [4] 105% | viability [5] 101% | inhibition [6] 1.54% | RAM network inhibition [7] 1.15%

CCOC(=O)N1CCN(C(=O)c2ccc3c(c2)N(CC)CCS3)CC1
inactive: growth inhibition [1] -2.54% | growth inhibition [2] 2.25% | viability increase [3] -0.26% | viability [4] 101% | viability [5] 97% | inhibition [6] 1.89% | RAM network inhibition [7] -1.13%

Cc1ccc(S(=O)(=O)N2CCCC2C(=O)Nc2nc3ccccc3s2)cc1 (configuration not stated)
inactive: growth inhibition [1] -4.55% | growth inhibition [2] -5.41% | viability increase [3] -3.97% | viability [4] 79.7% | viability [5] 80.7% | inhibition [6] 2.12% | RAM network inhibition [7] 4.05%

Cc1c(C(=O)N2CCCCC2)sc(N)c1C#N
inactive: growth inhibition [1] 4.06% | growth inhibition [2] 4.32% | viability increase [3] -0.95% | viability [4] 96% | viability [5] 95.2% | inhibition [6] -0.355% | RAM network inhibition [7] 1.18%

COc1cccc(OC)c1C(=O)Nc1ccc2c(c1)OCCO2
inactive: growth inhibition [1] -8.21% | growth inhibition [2] 0.395% | viability increase [3] -0.21% | viability [4] 99.8% | viability [5] 95.9% | inhibition [6] 1.23% | RAM network inhibition [7] 0.51%

CC1=C(C(=O)OC(C)C)C(c2ccc(Br)s2)NC(=O)N1C (configuration not stated)
inactive: growth inhibition [1] -17% | growth inhibition [2] -22.3% | viability increase [3] 0.85% | viability [4] 70.6% | viability [5] 77% | inhibition [6] 0.54% | RAM network inhibition [7] 2.29%

CCOc1ccc(NC(=O)CN2C(=O)COc3ccc(Cl)cc32)cc1
inactive: growth inhibition [1] -17% | growth inhibition [2] -12.8% | viability increase [3] 3.8% | viability [4] 97.4% | viability [5] 90.1% | inhibition [6] 2.06% | RAM network inhibition [7] 6.61%

Cn1ccnc1SCC(=O)Nc1cccc(C(F)(F)F)c1
inactive: growth inhibition [1] 0.76% | growth inhibition [2] 10.5% | viability increase [3] -4.88% | viability [4] 96.4% | viability [5] 96.8% | inhibition [6] 0.71% | RAM network inhibition [7] 4.72%

COc1ccccc1-c1c(C#N)c(SCC(=O)N2CCCC2)nc(C)c1C(N)=O
inactive: growth inhibition [1] -2.97% | growth inhibition [2] -7.78% | viability increase [3] -0.18% | viability [4] 101% | viability [5] 98.2% | inhibition [6] 1.73% | RAM network inhibition [7] 1.04%

COc1ccc(S(=O)(=O)Cc2ccc(C(=O)NCc3ccco3)o2)cc1
inactive: growth inhibition [1] -3.02% | growth inhibition [2] -11.6% | viability increase [3] -4.28% | viability [4] 104% | viability [5] 97.4% | inhibition [6] 0.88% | RAM network inhibition [7] 0.47%

O=C(CNS(=O)(=O)c1ccc(C(=O)N2CCCCC2)cc1)N1CCCCC1
inactive: growth inhibition [1] -11.9% | growth inhibition [2] -18.1% | viability increase [3] 0.86% | viability [4] 93.3% | viability [5] 90.8% | inhibition [6] -0.19% | RAM network inhibition [7] 3.77%

O=C(Nc1ccccc1O)c1ccccc1O
inactive: growth inhibition [1] -9.29% | growth inhibition [2] 2.25% | viability increase [3] -3.07% | viability [4] 75.1% | viability [5] 63.3% | inhibition [6] -0.42% | RAM network inhibition [7] -1.84%

COc1ccc2c(Cl)c(C(=O)NC3CCS(=O)(=O)C3)sc2c1 (configuration not stated)
inactive: growth inhibition [1] 1.61% | growth inhibition [2] -6.69% | viability increase [3] 2.14% | viability [4] 93.3% | viability [5] 99.3% | inhibition [6] 1.92% | RAM network inhibition [7] 1.43%

O=C(CCCCCN1C(=O)C2C3C=CC(C3)C2C1=O)Nc1nccs1 (configuration not stated)
inactive: growth inhibition [1] -3.44% | growth inhibition [2] -2.41% | viability increase [3] -1.31% | viability [4] 100% | viability [5] 91.5% | inhibition [6] 0.215% | RAM network inhibition [7] 4.28%

CCN(CCNC(=O)C1CCCN(S(=O)(=O)c2cnc[nH]2)C1)c1ccccc1 (configuration not stated)
inactive: growth inhibition [1] -0.145% | growth inhibition [2] -6.85% | viability increase [3] -0.77% | viability [4] 106% | viability [5] 101% | inhibition [6] 0.775% | RAM network inhibition [7] 3.46%

CCc1nnc(NC(=O)CSc2nccn2-c2cccc(C)c2C)s1
inactive: growth inhibition [1] 2.46% | growth inhibition [2] 32.5% | viability increase [3] -5.37% | viability [4] 46.2% | viability [5] 42.9% | inhibition [6] 0.935% | RAM network inhibition [7] 1.37%

Cc1ccc(C2CC(c3ccccc3C)n3nc(N)nc3N2)cc1 (configuration not stated)
inactive: growth inhibition [1] 0.605% | growth inhibition [2] -2.86% | viability increase [3] -0.57% | viability [4] 84.6% | viability [5] 83% | inhibition [6] 0.77% | RAM network inhibition [7] 4.75%

Cc1nc2sc(C(c3ccco3)N3CCC(Cc4ccccc4)CC3)c(O)n2n1 (configuration not stated)
inactive: growth inhibition [1] 0.165% | growth inhibition [2] 4.34% | viability increase [3] 0.64% | viability [4] 95.2% | viability [5] 91.4% | inhibition [6] 1.14% | RAM network inhibition [7] 9.02%

CC1CCCC(C)N1C(=O)Cn1c(=O)sc2ccccc21 (configuration not stated)
inactive: growth inhibition [1] -4.41% | growth inhibition [2] 8.62% | viability increase [3] -3.08% | viability [4] 97.8% | viability [5] 90.6% | inhibition [6] 0.87% | RAM network inhibition [7] 4.18%

CP(=O)(COC(=O)c1ccccc1)COC(=O)c1ccccc1
inactive: growth inhibition [1] -20.8% | growth inhibition [2] -19% | viability increase [3] -0.63% | viability [4] 100% | viability [5] 96.5% | inhibition [6] 3.13% | RAM network inhibition [7] 1.26%

Cc1ccccc1C(=O)N1CCC(C(=O)Nc2cccc(F)c2)CC1
inactive: growth inhibition [1] -7.2% | growth inhibition [2] -1.04% | viability increase [3] -0.02% | viability [4] 98.1% | viability [5] 82.7% | inhibition [6] 1.3% | RAM network inhibition [7] 3.22%

CCCSc1n[nH]c(NC(C)=O)n1
inactive: growth inhibition [1] -9.97% | growth inhibition [2] 7.95% | viability increase [3] -0.65% | viability [4] 98.6% | viability [5] 101% | inhibition [6] 2.27% | RAM network inhibition [7] 2.41%

O=C(CSCC(=O)NC1CC1)Nc1ccccc1
inactive: growth inhibition [1] -0.675% | growth inhibition [2] -11.9% | viability increase [3] -1.13% | viability [4] 98.2% | viability [5] 98.7% | inhibition [6] 0.03% | RAM network inhibition [7] -0.72%

Cc1c(NS(=O)(=O)CC23CCC(CC2=O)C3(C)C)c(=O)n(-c2ccccc2)n1C (configuration not stated)
inactive: growth inhibition [1] 5.19% | growth inhibition [2] -4.44% | viability increase [3] -2.6% | viability [4] 99.5% | viability [5] 96.4% | inhibition [6] 2.22% | RAM network inhibition [7] 3.5%

Cc1csc(NC(=O)C2CCCN(S(=O)(=O)c3cccnc3)C2)n1 (configuration not stated)
inactive: growth inhibition [1] -7.25% | growth inhibition [2] 1.94% | viability increase [3] -0.73% | viability [4] 104% | viability [5] 101% | inhibition [6] 1.59% | RAM network inhibition [7] 4.94%

COc1ccc(-c2csc(N3CCN(C(=O)c4ccco4)CC3)n2)cc1
inactive: growth inhibition [1] -13% | growth inhibition [2] 19% | viability increase [3] 2.74% | viability [4] 98.5% | viability [5] 85.1% | inhibition [6] 0.95% | RAM network inhibition [7] 2.04%

COC(=O)c1ccccc1NC(=O)Nc1nnc(N2CCCCC2C)s1 (configuration not stated)
inactive: growth inhibition [1] -8.82% | growth inhibition [2] 5.2% | viability increase [3] -0.77% | viability [4] 64.3% | viability [5] 49.8% | inhibition [6] 0.815% | RAM network inhibition [7] 1.05%

O=C(NCC(c1cccs1)N1CCOCC1)c1cc2ccccc2o1 (configuration not stated)
inactive: growth inhibition [1] -2.08% | growth inhibition [2] -15.1% | viability increase [3] -1.69% | viability [4] 99.3% | viability [5] 100% | inhibition [6] 0.345% | RAM network inhibition [7] 0.26%

OC1CC(c2ccco2)NC2(CCCCC2)C1 (configuration not stated)
inactive: growth inhibition [1] -4.09% | growth inhibition [2] 1.06% | viability increase [3] -1.66% | viability [4] 97.2% | viability [5] 94.6% | inhibition [6] 0.39% | RAM network inhibition [7] 2.73%

O=C(C1CCC(CNc2c(N3CCCCC3)c(=O)c2=O)CC1)N1CCN(c2ccccn2)CC1 (configuration not stated)
inactive: growth inhibition [1] -4.55% | growth inhibition [2] -1.08% | viability increase [3] -0.36% | viability [4] 102% | viability [5] 99.1% | inhibition [6] -0.5% | RAM network inhibition [7] 4.92%

CCOC(=O)c1c(CC(C)C)csc1NC=O
inactive: growth inhibition [1] -4.46% | growth inhibition [2] -33.1% | viability increase [3] -1.84% | viability [4] 81.8% | viability [5] 80.1% | inhibition [6] 1.18% | RAM network inhibition [7] 0.88%

CCCn1cc(S(=O)(=O)CC(=O)NC2CCCCC2)c2ccccc21
inactive: growth inhibition [1] -1.69% | growth inhibition [2] -0.78% | viability increase [3] -0.07% | viability [4] 93.2% | viability [5] 101% | inhibition [6] 1.39% | RAM network inhibition [7] 2.24%

O=C(Cn1cc2c(n1)CCCCC2)NC1CCN(Cc2ccccc2)CC1
inactive: growth inhibition [1] -6.81% | growth inhibition [2] 2.45% | viability increase [3] -1.57% | viability [4] 86.5% | viability [5] 83.4% | inhibition [6] 2.21% | RAM network inhibition [7] 7.63%
